ChEMBL document CHEMBL5712885, “A chromatin activity-based chemoproteomic approach reveals a transcriptional repressome for gene-specific silencing” (Nat Commun, 2014)
Activity calls are given as the source filed them. The rule behind the calls is not given here. Where a SMILES comes first, the peptide text is derived from it. The star is where a group is joined. Cbz = O=C(OCc1ccccc1)*

Columns and labels:
[1] = tested on: RAW264.7; assay: Upregulation of C-Myc protein expression in LPS tolerant mouse RAW264.7 cells in presence of G9a/LPS at 10 uM upto 4 hrs by immunoblot analysis; format: functional, cell-based
[2] = tested on: RAW264.7; assay: Upregulation of C-Myc protein expression in LPS tolerant mouse RAW264.7 cells at 10 uM upto 4 hrs in presence of LPS by immunoblot analysis; format: functional, cell-based
[3] = tested on: RAW264.7; assay: Upregulation of C-Myc protein expression in LPS tolerant mouse RAW264.7 cells with G9a knock down at 10 uM upto 4 hrs in presence of LPS by immunoblot analysis; format: functional, cell-based
[4] = biological target: T1, Histone-lysine N-methyltransferase EHMT2 (Mus musculus) (UniProt Q9Z148); conditions: C57BL/6, RAW264.7, dose 250.0 nM, time 16.0 hrs
T1 sequence (whole entry): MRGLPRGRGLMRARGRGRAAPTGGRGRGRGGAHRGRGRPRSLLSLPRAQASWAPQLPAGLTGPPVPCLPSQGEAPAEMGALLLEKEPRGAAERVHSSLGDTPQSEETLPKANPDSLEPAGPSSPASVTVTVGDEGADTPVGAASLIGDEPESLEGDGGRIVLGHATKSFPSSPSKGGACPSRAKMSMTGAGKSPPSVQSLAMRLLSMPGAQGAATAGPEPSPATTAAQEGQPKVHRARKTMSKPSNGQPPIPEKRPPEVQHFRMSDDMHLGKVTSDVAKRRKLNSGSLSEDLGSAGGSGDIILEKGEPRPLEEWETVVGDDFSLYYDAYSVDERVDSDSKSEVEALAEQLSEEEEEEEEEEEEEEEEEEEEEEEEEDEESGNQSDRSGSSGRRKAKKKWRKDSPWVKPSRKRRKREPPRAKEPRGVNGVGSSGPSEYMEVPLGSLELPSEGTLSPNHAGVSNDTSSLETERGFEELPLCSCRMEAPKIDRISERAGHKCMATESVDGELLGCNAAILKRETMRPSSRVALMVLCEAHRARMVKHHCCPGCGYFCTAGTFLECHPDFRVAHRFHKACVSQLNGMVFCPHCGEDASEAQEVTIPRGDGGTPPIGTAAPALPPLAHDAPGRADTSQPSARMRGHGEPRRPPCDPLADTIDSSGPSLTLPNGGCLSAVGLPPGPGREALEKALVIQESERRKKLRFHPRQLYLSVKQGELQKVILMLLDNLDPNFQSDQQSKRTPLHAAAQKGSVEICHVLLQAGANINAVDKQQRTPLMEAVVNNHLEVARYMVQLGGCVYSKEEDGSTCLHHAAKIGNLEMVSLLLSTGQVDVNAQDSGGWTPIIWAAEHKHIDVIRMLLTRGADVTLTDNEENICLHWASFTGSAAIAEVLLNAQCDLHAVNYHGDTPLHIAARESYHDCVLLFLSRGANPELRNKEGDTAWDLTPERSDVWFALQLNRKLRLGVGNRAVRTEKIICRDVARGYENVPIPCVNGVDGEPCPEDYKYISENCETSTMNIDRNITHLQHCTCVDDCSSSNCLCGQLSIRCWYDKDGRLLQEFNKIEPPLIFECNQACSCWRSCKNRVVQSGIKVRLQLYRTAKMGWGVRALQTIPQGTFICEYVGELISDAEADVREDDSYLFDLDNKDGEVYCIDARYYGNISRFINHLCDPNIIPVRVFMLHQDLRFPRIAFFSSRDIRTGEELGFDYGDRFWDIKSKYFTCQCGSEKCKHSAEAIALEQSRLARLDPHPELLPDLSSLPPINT

[5] = tested on: RAW264.7; assay: Cytotoxicity against mouse RAW264.7 cells assessed as reduction in cell survival at 1 uM after 9 days Giemsa staining based assay; format: toxicity; conditions: raw264.7, 216 h, time 9 day
Procedure, shortened: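 Raw264.7 cells plated at 50, 100 and 200 viable cells in duplicate wells, primed 48 h with 100 ng ml⁻¹ LPS, then given fresh media containing 1 μM inhibitor. Grown 9 days, then fixed in methanol-acetic acid (3:1) and stained 30 min with 10% Giemsa. Colonies over 20 cells counted. Survival expressed as percent of colonies on plates without LPS or inhibitor.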

[6] = biological target: T1, Histone-lysine N-methyltransferase EHMT2 (Mus musculus); conditions: C57BL/6, BMDM, dose 250.0 nM, time 16.0 hrs
[7] = biological target: T1, Histone-lysine N-methyltransferase EHMT2 (Mus musculus); conditions: C57BL/6, BMDM, dose 250.0 nM, time 16.0 hrs; remark: listed apart in the source
[8] = biological target: T1, Histone-lysine N-methyltransferase EHMT2 (Mus musculus); conditions: C57BL/6, BMDM, dose 250.0 nM, time 16.0 hrs; remark: listed apart in the source
[9] = biological target: T1, Histone-lysine N-methyltransferase EHMT2 (Mus musculus); conditions: C57BL/6, RAW264.7, dose 250.0 nM, time 16.0 hrs; remark: listed apart in the source
[10] = biological target: T1, Histone-lysine N-methyltransferase EHMT2 (Mus musculus); conditions: C57BL/6, BMDM, dose 250.0 nM, time 16.0 hrs; remark: listed apart in the source
[11] = tested on: RAW264.7; assay: Down regulation of c-Myc protein expression in LPS tolerant mouse RAW264.7 cells with G9a knockdown at 1 ug/ml upto 90 mins by immunoblot analysis; format: functional, cell-based; conditions: dose 1.0 µg/ml
Procedure, shortened: (§1)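 Raw264.7 cells (shRNA G9a-knockdown line with ≥90% knockdown, or empty-vector control) primed with 100 ng ml⁻¹ LPS for 24 h, then given 1 µg ml⁻¹ cycloheximide for indicated times. c-Myc was detected by anti-c-Myc immunoblot with γ-tubulin loading control. Bands were quantified by densitometry and plotted, and half-life was read from the fitted curve.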

[12] = tested on: RAW264.7; assay: Down regulation of c-Myc protein expression in LPS tolerant mouse RAW264.7 cells with G9a overexpression at 1 ug/ml upto 90 mins in presence of LPS by immunoblot analysis; format: functional, cell-based; conditions: dose 1.0 µg/ml
[13] = tested on: RAW264.7; assay: Down regulation of c-Myc protein expression in LPS tolerant mouse RAW264.7 cells at 1 ug/ml upto 90 mins in presence of LPS by immunoblot analysis; format: functional, cell-based; conditions: dose 1.0 µg/ml; procedure, shortened: as §1

CC(C)C[C@@H](C=O)NC(=O)[C@H](CC(C)C)NC(=O)[C@H](CC(C)C)NC(=O)OCc1ccccc1 (Cbz-Leu-Leu-Leu-aldehyde)
Activity [1]: inactive | Activity [2]: Active | Activity [3]: Active

COc1cc2c(NC3CCN(C(C)C)CC3)nc(C3CCCCC3)nc2cc1OCCCN1CCCC1
inhibition [4]: Active | Activity [5]: Toxic | inhibition [6]: Active | inhibition [7]: Active | inhibition [8]: Active | inhibition [9]: Active | inhibition [10]: Active

C[C@@H]1C[C@@H]([C@H](O)CC2CC(=O)NC(=O)C2)C(=O)[C@@H](C)C1
Activity [11]: Active | Activity [12]: inactive | Activity [13]: Active
